Laboratory results as given in ChEMBL document CHEMBL1124882, “Synthesis and evaluation of 1,2,2-tris(sulfonyl)hydrazines as antineoplastic and trypanocidal agents” (1990).

Key:
L1210 [1] = assay: Evaluated for average percent change in body weight from onset to termination of therapy against L1210 Leukemia cells in mice after 150 mg/kg dose administration.; format: functional, Mus musculus
How it was run: (§1)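 Recipient mice each received 0.1 mL of suspension containing 10⁶ L1210 cells. The line was kept in RPMI 1640 with 10% FBS and was re-passaged i.p. in CD2F1 donor mice every 8 weeks. Drug was given i.p. in DMSO (≤0.025 mL) once daily for 6 consecutive days, starting 24 h after implantation. Groups held 5–10 mice, with vehicle controls. Value is average % body-weight change from onset to end of therapy.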

L1210 [2] = assay: (§2) Percentage of mice survived after 60 days of treatment with the compound was determined.; format: functional, Mus musculus; parameters: concentration or dose not given beside the values
How it was run: (§3)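 Mice implanted ip with 10⁶ L1210 leukemia cells (also P388 leukemia and Sarcoma 180); drug given ip in DMSO (≤0.025 mL) once daily for 6 consecutive days from 24 h after implantation, or as single dose; groups of five; vehicle controls. %T/C = mean survival treated/control ×100, excluding 60-day survivors, which are reported separately; weight change from onset to end of therapy used as toxicity.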

L1210 [3] = assay: Evaluated for average percent change in body weight from onset to termination of therapy against L1210 Leukemia cells in mice after 200 mg/kg dose administration.; format: functional, Mus musculus; how it was run: as §1
L1210 [4] = assay: Average survival time of treated group / control group x(100) was determined.; format: functional, Mus musculus; how it was run: as §3
L1210 [5] = assay: Evaluated for average percent change in body weight from onset to termination of therapy against L1210 Leukemia cells in mice after 60 mg/kg dose administration.; format: functional, Mus musculus; how it was run: as §1
L1210 [6] = assay: Evaluated for average percent change in body weight from onset to termination of therapy against L1210 Leukemia cells in mice after 40 mg/kg dose administration.; format: functional, Mus musculus; how it was run: as §1
L1210 [7] = assay: Evaluated for average percent change in body weight from onset to termination of therapy against L1210 Leukemia cells in mice after 100 mg/kg dose administration.; format: functional, Mus musculus; how it was run: as §1
L1210 [8] = assay: Evaluated for average percent change in body weight from onset to termination of therapy against L1210 Leukemia cells in mice after 15 mg/kg dose administration.; format: functional, Mus musculus
How it was run: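 Mice were implanted with 10⁶ L1210 cells in 0.1 mL, from a line kept in culture and passaged in CD2F1 donor mice. A single i.p. dose was given in DMSO (≤0.025 mL). Groups held 5–10 mice, with vehicle-treated tumor-bearing controls. Read-out is average percent body-weight change from onset to termination of therapy, used as the toxicity index.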

Mus musculus [9] = species on record: Mus musculus; assay: Effect of aging of compound on the activity after 0 min; format: functional
How it was run: (§4)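 Compound, 1 M stock in DMSO, diluted 100 µL into 9.9 mL 200 mM potassium phosphate pH 7.6 at 37 °C; aliquots taken at timed intervals and injected ip (20 µL/g, effective initial dose 0.2 mmol/kg) into female CD-1 mice infected ip with 10⁶ T. rhodesiense Y Tat 1.1, 3 days post-infection; 3–4 mice/group; read-out days survived beyond vehicle controls.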

Mus musculus [10] = species on record: Mus musculus; assay: Effect of aging of compound on the activity after 200 min; format: functional; how it was run: as §4
Mus musculus [11] = species on record: Mus musculus; assay: Effect of aging of compound on the activity after 100 min; format: functional; how it was run: as §4
Mus musculus [12] = species on record: Mus musculus; assay: as §2; format: functional; how it was run: as §3

Row | SMILES | Change in weight (L1210 [1]) [%] | Survival (L1210 [2]) [%] | T/C (L1210 [4]) [%] | other results
1 | CS(=O)(=O)N(CCBr)N(S(C)(=O)=O)S(C)(=O)=O | -2 | 0 |  | 
2 | COc1ccc(S(=O)(=O)N(CCCl)N(S(C)(=O)=O)S(C)(=O)=O)cc1 |  | 100 |  | Change in weight (L1210 [3]): 5.9%
3 | CS(=O)(=O)N(N(CCCl)S(=O)(=O)c1ccccc1)S(C)(=O)=O | 0.5 | 40 |  | 
4 | Cc1ccc(S(=O)(=O)N(CCCl)N(S(C)(=O)=O)S(C)(=O)=O)cc1 | -12 | 60 | 210 | 
5 | CS(=O)(=O)N(N(CCCl)S(=O)(=O)c1ccc(Br)cc1)S(C)(=O)=O | 0.9 | 60 |  | 
6 | CS(=O)(=O)N(CCCl)N(S(C)(=O)=O)S(C)(=O)=O |  | 100 |  | Change in weight (L1210 [5]): -7.2%
7 | CN(NS(C)(=O)=O)S(C)(=O)=O |  | 0 | 180 | Change in weight (L1210 [6]): -5.8%
8 | CS(=O)(=O)OCCN(N(S(C)(=O)=O)S(C)(=O)=O)S(C)(=O)=O |  | 0 |  | Change in weight (L1210 [7]): -4.2%
9 | CS(=O)(=O)N(N(CCCl)S(=O)(=O)c1ccc(Cl)cc1)S(C)(=O)=O |  | 60 |  | Change in weight (L1210 [3]): -3.4%
10 | CS(=O)(=O)NN(CCCl)S(C)(=O)=O [VPN-4090CE] |  | 40 | 130 | Change in weight (L1210 [8]): -3.3%
11 | CN(N(S(C)(=O)=O)S(C)(=O)=O)S(C)(=O)=O | -7.7 |  |  | Mean increase in survival (Mus musculus [9]): 6.3 days; Mean increase in survival (Mus musculus [10]): 1.2 days; Mean increase in survival (Mus musculus [11]): 3.7 days; Survival (Mus musculus [12]): 0%
12 | CS(=O)(=O)N(CCI)N(S(C)(=O)=O)S(C)(=O)=O | 8 | 0 | 110 | 
